Measurements from ChEMBL document CHEMBL2401617, “Synthesis and biological evaluation of some novel thiazole compounds as potential anti-inflammatory agents” (2013).
≈ marks a conversion by molar mass, not a printed value.

How the values were obtained:
Format in all cases: functional
[1] = system: Rattus norvegicus; assay: Antiinflammatory activity in albino Wistar rat assessed as inhibition of carrageenan-induced paw oedema at 50 mg/kg, po administered 1 hr prior to carrageenan challenge measured at 1 hr post carrageenan challenge by plethysmometeric analysis relative to control
Summary of the method: (§1)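 Albino Wistar rats of either sex (130–150 g), 6 per group, fasted 12 h with water ad libitum. Test compounds were given orally at 50 mg/kg as DMSO solution; controls received 1 ml 20% v/v DMSO. One hour later, 0.1 ml 1% w/v carrageenan in 0.9% saline was injected into the left hind paw plantar region. Plethysmometer volume was read at 0 and 1–4 h. % inhibition = [1 − (Vt/Vc)] × 100.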

[2] = system: Staphylococcus aureus; assay: Antibacterial activity against Staphylococcus aureus NCTC 7447 assessed as growth inhibition after 24 hrs by Kirby-Bauer disc diffusion method
Summary of the method: (§2)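 Modified Kirby-Bauer disc diffusion on Mueller-Hinton agar spread with broth culture at about 10^8 cells/ml. Blank 8.0 mm paper discs were impregnated with test solution. Ampicillin discs at the same concentration and solvent served as positive control, and solvent discs as negative control. Plates were incubated at 35–37 °C, and inhibition-zone diameter (mm) was read at 24 h by caliper. % activity index = zone relative to ampicillin.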

[3] = system: Rattus norvegicus; assay: Antiinflammatory activity in albino Wistar rat assessed as inhibition of carrageenan-induced paw oedema at 50 mg/kg, po administered 1 hr prior to carrageenan challenge measured at 2 hrs by plethysmometeric analysis relative to control; summary of the method: as §1
[4] = system: Bacillus cereus; assay: Antibacterial activity against Bacillus cereus NCTC 14579 assessed as growth inhibition after 24 hrs by Kirby-Bauer disc diffusion method relative to ampicillin; summary of the method: as §2
[5] = system: Staphylococcus aureus; assay: Antibacterial activity against Staphylococcus aureus NCTC 7447 assessed as growth inhibition after 24 hrs by Kirby-Bauer disc diffusion method relative to ampicillin; design: concentration or dose not given beside the values; summary of the method: as §2
[6] = system: Serratia marcescens; assay: Antibacterial activity against Serratia marcescens IMRU 70 assessed as growth inhibition after 24 hrs by Kirby-Bauer disc diffusion method relative to ampicillin; design: concentration or dose not given beside the values; summary of the method: as §2
[7] = system: Serratia marcescens; assay: Antibacterial activity against Serratia marcescens IMRU 70 assessed as growth inhibition after 24 hrs by Kirby-Bauer disc diffusion method; summary of the method: as §2
[8] = system: Proteus mirabilis; assay: Antibacterial activity against Proteus mirabilis NCTC 289 assessed as growth inhibition after 24 hrs by Kirby-Bauer disc diffusion method relative to ampicillin; design: concentration or dose not given beside the values; summary of the method: as §2
[9] = system: Rattus norvegicus; assay: Antiinflammatory activity in albino Wistar rat assessed as inhibition of carrageenan-induced paw oedema at 50 mg/kg, po administered 1 hr prior to carrageenan challenge measured at 3 hrs by plethysmometeric analysis relative to control; summary of the method: as §1
[10] = system: Proteus mirabilis; assay: Antibacterial activity against Proteus mirabilis NCTC 289 assessed as growth inhibition after 24 hrs by Kirby-Bauer disc diffusion method; summary of the method: as §2
[11] = system: Bacillus cereus; assay: Antibacterial activity against Bacillus cereus NCTC 14579 assessed as growth inhibition after 24 hrs by Kirby-Bauer disc diffusion method; summary of the method: as §2
[12] = system: Rattus norvegicus; assay: Antiinflammatory activity in albino Wistar rat assessed as inhibition of carrageenan-induced paw oedema at 50 mg/kg, po administered 1 hr prior to carrageenan challenge measured at 4 hrs by plethysmometeric analysis relative to control; summary of the method: as §1
[13] = system: Staphylococcus aureus; assay: Antibacterial activity against Staphylococcus aureus NCTC 7447 assessed as growth inhibition by disc diffusion method

| MIC [13] | SMILES | inhibition in vivo at 50 mg/kg [1] | diameter of the inhibition zone (DIZ) [2] | inhibition in vivo at 50 mg/kg [3] | Activity_index [4] | Activity_index [5] | Activity_index [6] | diameter of the inhibition zone (DIZ) [7] | Activity_index [8] | inhibition in vivo at 50 mg/kg [9] | diameter of the inhibition zone (DIZ) [10] | diameter of the inhibition zone (DIZ) [11] | inhibition in vivo at 50 mg/kg [12] |
| --- | --- | --- | --- | --- | --- | --- | --- | --- | --- | --- | --- | --- | --- |
| – | Nc1nc(-c2ccc(N3CCOCC3)cc2)cs1 | -17% | 5 mm | 31.7% | 17.39% | 20.83% | 15.72% | 3 mm | 9.52% | 75.3% | 2 mm | 4 mm | 86.8% |
| – | C/C(=N\NC1=NC(=O)C(C)S1)c1ccc(N2CCOCC2)cc1 (stereo not given) | – | 5 mm | – | 21.74% | 20.83% | 10.52% | 2 mm | 9.52% | – | 2 mm | 5 mm | – |
| – | C/C(=N\NC1=NCC(=O)S1)c1ccc(N2CCOCC2)cc1 | 29.5% | 5 mm | 28.6% | 16.67% | 20.83% | 15.72% | 3 mm | 9.52% | 63.4% | 2 mm | 4 mm | 78.2% |
| – | C/C(=N\Nc1nc(C)cs1)c1ccc(N2CCOCC2)cc1 | – | 5 mm | – | 13.04% | 20.83% | 15.72% | 2 mm | 9.52% | – | 2 mm | 3 mm | – |
| – | C/C(=N\Nc1nc(-c2ccccc2)cs1)c1ccc(N2CCOCC2)cc1 | -1.6% | 4 mm | 35% | 17.39% | 16.67% | 15.72% | 2 mm | 14.28% | 62.2% | 3 mm | 4 mm | 79.1% |
| – | C/C(=N\NC1=NC(=N)CS1)c1ccc(N2CCOCC2)cc1 | – | 5 mm | – | 17.39% | 20.83% | 15.72% | 3 mm | 9.52% | – | 2 mm | 4 mm | – |
| 40 µg/mL (≈ 140 µM) | C/C(=N\NC(=O)CC#N)c1ccc(N2CCOCC2)cc1 | – | 18 mm | – | 17.39% | 75% | 15.72% | 2 mm | 14.28% | – | 3 mm | 4 mm | – |
| – | C/C(=N/NC(=O)/C(C#N)=C1/SC=C(c2ccccc2)N1c1ccccc1)c1ccc(N2CCOCC2)cc1 | – | 5 mm | – | 17.39% | 20.83% | 15.72% | 3 mm | 9.52% | – | 2 mm | 4 mm | – |
| – | CC1=C(O)N(c2ccccc2)/C(=C(/C#N)C(=O)N/N=C(/C)c2ccc(N3CCOCC3)cc2)S1 | – | 5 mm | – | 13.04% | 20.83% | 15.72% | 3 mm | 14.28% | – | 3 mm | 3 mm | – |
